This is an account of results in ChEMBL document CHEMBL1133105, “Antimalarial, antitrypanosomal, and antileishmanial activities and cytotoxicity of bis(9-amino-6-chloro-2-methoxyacridines): influence of the linker” (J Med Chem, 2000).

The pIC50 is −log10 of the IC50, conventionally taken in molar units. Read a high pIC50 as a small IC50.

pIC50: −log10 of the molar value.

One assay has as its system Trypanosoma brucei. Kind of assay: Percentage of activity against Trypanosoma brucei at 6.25 uM. It counts as functional.
Settings: not given
The gist of the method:
(§1)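 Bloodstream-form T. brucei in HMI-9 medium, 10 000 parasites/well, exposed to 12.5, 6.25, 3.13 and 1.56 µM drug for 4 days. Read-out is % inhibition of parasite multiplication. Macrophage toxicity judged on mouse primary peritoneal macrophages.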
With `COc1ccc2nc3cc(Cl)ccc3c(NCCCN(CCCNc3c4ccc(Cl)cc4nc4ccc(OC)cc34)C(=O)CCN3CCN(C)CC3)c2c1`, the “Inhibition of parasite multiplication” value came to 100%.
Same read-out and setting: for `COc1ccc2nc3cc(Cl)ccc3c(NCCCN(CCCNc3c4ccc(Cl)cc4nc4ccc(OC)cc34)C(=O)CNC(=O)OC(C)(C)C)c2c1` the value was 100%.

For the next assay, the system named is Trypanosoma cruzi. Description: Percentage of activity against Trypanosoma cruzi at 12.5 uM.
Settings: not given
It counts as functional. An outline of the steps:
(§2)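 Mouse peritoneal macrophages, 30 000/well, infected after 24 h with about 100 000 T. cruzi trypomastigotes per well plus 2-fold drug dilutions (12.5–1.56 µM). Incubated 4 days at 37 °C, 5% CO2. Methanol-fixed, Giemsa-stained and scored microscopically as % reduction of total parasite load (free trypomastigotes plus intracellular amastigotes) versus untreated controls.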
As to `COc1ccc2nc3cc(Cl)ccc3c(NCCCN(CCCNc3c4ccc(Cl)cc4nc4ccc(OC)cc34)C(=O)CNC(=O)OC(C)(C)C)c2c1`, the “T. cruzi parasite load reduction” value worked out at 80%.

Another assay has as its system Trypanosoma cruzi. Description: In Vitro evaluation for the percentage of activity towards Trypanosoma cruzi at 3.13 uM Concentration; Toxic upon mouse primary peritoneal macrophages.
Settings: not given
It counts as functional, organism-based. An outline of the steps: as §2
With `COc1ccc2nc3cc(Cl)ccc3c(NCCCN(CCCNc3c4ccc(Cl)cc4nc4ccc(OC)cc34)C(=O)CCN3CCN(C)CC3)c2c1`, the Cytotoxicity result was “Toxic”.

A further assay deals with Leishmania infantum. Kind of assay: Percentage of activity against Leishmania infantum 6.25 uM.
Settings: not given
It counts as functional. The gist of the method:
(§3)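 Starch-stimulated mouse peritoneal macrophages, 30 000/well, infected after 24 h with spleen-derived L. infantum amastigotes (10:1) together with 2-fold drug dilutions (12.5–1.56 µM). Incubated 7 days at 37 °C, 5% CO2. Wright-stained slides scored microscopically as % reduction of total parasite load or of infected macrophages. Uninfected treated cultures judged microscopically for macrophage toxicity.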
Regarding `COc1ccc2nc3cc(Cl)ccc3c(NCCCN(CCCNc3c4ccc(Cl)cc4nc4ccc(OC)cc34)C(=O)CNC(=O)OC(C)(C)C)c2c1`, the “Antileishmanial activity (% reduction of parasite load)” value was determined as 60%.

In another assay the test system is Trypanosoma cruzi. Description: Percentage of activity against Trypanosoma cruzi at 12.5 uM; Toxic upon mouse primary peritoneal macrophages. In kind it is functional, organism-based.
Settings: not given
An outline of the steps:
as §2
In the case of `COc1ccc2nc3cc(Cl)ccc3c(NCCCN(CCCNc3c4ccc(Cl)cc4nc4ccc(OC)cc34)C(=O)CCN3CCN(C)CC3)c2c1`, the Cytotoxicity entry is “Toxic”.

Another assay relates to Trypanosoma brucei. Description: Percentage of activity against Trypanosoma brucei at 3.13 uM. In kind it is functional.
Settings: not given
An outline of the steps: as §1
`COc1ccc2nc3cc(Cl)ccc3c(NCCCN(CCCNc3c4ccc(Cl)cc4nc4ccc(OC)cc34)C(=O)CCN3CCN(C)CC3)c2c1` showed a Parasite growth inhibition of 100%.
The same measure, in the same setting: as for `COc1ccc2nc3cc(Cl)ccc3c(NCCCN(CCCNc3c4ccc(Cl)cc4nc4ccc(OC)cc34)C(=O)CNC(=O)OC(C)(C)C)c2c1`, the figure is 100%.

For a further assay, the system named is Trypanosoma cruzi. Kind of assay: Percentage of activity against Trypanosoma cruzi at 1.56 uM. In kind it is functional.
Settings: not given
An outline of the steps:
as §2
Turning to `COc1ccc2nc3cc(Cl)ccc3c(NCCCN(CCCNc3c4ccc(Cl)cc4nc4ccc(OC)cc34)C(=O)CCN3CCN(C)CC3)c2c1`, the Parasite load reduction is 0%.
Same read-out and setting: for `COc1ccc2nc3cc(Cl)ccc3c(NCCCN(CCCNc3c4ccc(Cl)cc4nc4ccc(OC)cc34)C(=O)CNC(=O)OC(C)(C)C)c2c1` the value was 0%.

In a further assay the test system is Leishmania infantum. Kind of assay: In Vitro evaluation for the percentage of activity towards Leishmania infantum at 3.13 uM Concentration; Toxic upon mouse primary peritoneal macrophages.
Settings: not given
In kind it is functional, organism-based. An outline of the steps: as §3
Turning to `COc1ccc2nc3cc(Cl)ccc3c(NCCCN(CCCNc3c4ccc(Cl)cc4nc4ccc(OC)cc34)C(=O)CCN3CCN(C)CC3)c2c1`, the Cytotoxicity entry was “Toxic”.

A further assay concerns Leishmania infantum. Description: Percentage of activity against Leishmania infantum at 3.13 uM. It counts as functional.
Settings: not given
An outline of the steps: as §3
On to `COc1ccc2nc3cc(Cl)ccc3c(NCCCN(CCCNc3c4ccc(Cl)cc4nc4ccc(OC)cc34)C(=O)CNC(=O)OC(C)(C)C)c2c1`, for which the “Percent antileishmanial activity (reduction of parasite load)” value was 40%.

The next assay has as its system Trypanosoma cruzi. Kind of assay: In Vitro evaluation for the percentage of activity towards Trypanosoma cruzi at 6.25 uM Concentration; Toxic upon mouse primary peritoneal macrophages. In kind it is functional, organism-based.
Settings: not given
An outline of the steps: as §2
In the case of `COc1ccc2nc3cc(Cl)ccc3c(NCCCN(CCCNc3c4ccc(Cl)cc4nc4ccc(OC)cc34)C(=O)CCN3CCN(C)CC3)c2c1`, the Cytotoxicity entry is “Toxic”.

The test system of another assay is Leishmania infantum. Description: Percentage of activity against Leishmania infantum at 12.5 uM Concentration; Toxic upon mouse primary peritoneal macrophages. It counts as functional, organism-based.
Settings: not given
The gist of the method: as §3
As to `COc1ccc2nc3cc(Cl)ccc3c(NCCCN(CCCNc3c4ccc(Cl)cc4nc4ccc(OC)cc34)C(=O)CCN3CCN(C)CC3)c2c1`, the Cytotoxicity result was “Toxic”.

For another assay, the system named is Leishmania infantum. Description: In Vitro evaluation for the percentage of activity towards Leishmania infantum at 12.5 uM Concentration. In kind it is functional.
Settings: not given
The gist of the method: as §3
Consider `COc1ccc2nc3cc(Cl)ccc3c(NCCCN(CCCNc3c4ccc(Cl)cc4nc4ccc(OC)cc34)C(=O)CNC(=O)OC(C)(C)C)c2c1`, for which the “Percent inhibition of Leishmania infantum” value is reported as 80%.

The next assay deals with Trypanosoma cruzi. Kind of assay: Percentage of activity against Trypanosoma cruzi at 3.13 uM. In kind it is functional.
Settings: not given
An outline of the steps:
as §2
In the case of `COc1ccc2nc3cc(Cl)ccc3c(NCCCN(CCCNc3c4ccc(Cl)cc4nc4ccc(OC)cc34)C(=O)CNC(=O)OC(C)(C)C)c2c1`, the “Reduction of T. cruzi parasite load” value turned out to be 0%.

The next assay deals with MRC5. Kind of assay: Cytotoxicity on MRC-5 cells at 6.25 uM. In kind it is functional. The conditions noted are these: Homo sapiens. An outline of the steps: (§4)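 MRC-5 human diploid embryonic lung cells seeded at 5 000/well, washed after 24 h, then given 2-fold drug dilutions (25, 12.5, 6.25, 3.13 µM) in RPMI + 5% FCS, final DMSO below 0.5%. Incubated 7 days at 37 °C, 5% CO2. MTT colorimetric read-out, scored as % reduction of absorbance at 540 nm versus untreated controls.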
Consider `COc1ccc2nc3cc(Cl)ccc3c(NCCCN(CCCNc3c4ccc(Cl)cc4nc4ccc(OC)cc34)C(=O)CCN3CCN(C)CC3)c2c1`, for which the cytotoxicity at 6.25 µM was determined as 57%.
For the compound `COc1ccc2nc3cc(Cl)ccc3c(NCCCN(CCCNc3c4ccc(Cl)cc4nc4ccc(OC)cc34)C(=O)CNC(=O)OC(C)(C)C)c2c1`, the cytotoxicity at 6.25 µM amounted to 20%.

In a further assay the test system is MRC5. Kind of assay: Cytotoxicity on MRC-5 cells at 25 uM. The conditions noted are these: Homo sapiens. In kind it is functional. The gist of the method:
as §4
`COc1ccc2nc3cc(Cl)ccc3c(NCCCN(CCCNc3c4ccc(Cl)cc4nc4ccc(OC)cc34)C(=O)CCN3CCN(C)CC3)c2c1` had a cytotoxicity at 25 µM of 80%.
The compound `COc1ccc2nc3cc(Cl)ccc3c(NCCCN(CCCNc3c4ccc(Cl)cc4nc4ccc(OC)cc34)C(=O)CNC(=O)OC(C)(C)C)c2c1` yielded a cytotoxicity at 25 µM of 100%.

The next assay has as its system Leishmania infantum. Kind of assay: In Vitro evaluation for the percentage of activity towards Leishmania infantum at 1.56 uM Concentration; Toxic upon mouse primary peritoneal macrophages. In kind it is functional, organism-based.
Settings: not given
An outline of the steps:
as §3
As to `COc1ccc2nc3cc(Cl)ccc3c(NCCCN(CCCNc3c4ccc(Cl)cc4nc4ccc(OC)cc34)C(=O)CCN3CCN(C)CC3)c2c1`, the Cytotoxicity entry was “Toxic”.

A further assay concerns Leishmania infantum. Kind of assay: Percentage of activity against Leishmania infantum at 6.25 uM; Toxic upon mouse primary peritoneal macrophages. In kind it is functional, organism-based.
Settings: not given
An outline of the steps: as §3
Consider `COc1ccc2nc3cc(Cl)ccc3c(NCCCN(CCCNc3c4ccc(Cl)cc4nc4ccc(OC)cc34)C(=O)CCN3CCN(C)CC3)c2c1`, for which the Cytotoxicity result is “Toxic”.

A further assay deals with Leishmania infantum. Description: Percentage of activity against Leishmania infantum at 1.56 uM. In kind it is functional.
Settings: not given
The gist of the method:
as §3
As to `COc1ccc2nc3cc(Cl)ccc3c(NCCCN(CCCNc3c4ccc(Cl)cc4nc4ccc(OC)cc34)C(=O)CNC(=O)OC(C)(C)C)c2c1`, the “Antileishmanial activity (% reduction of parasite load)” value stood at 0%.

For another assay, the system named is MRC5. Kind of assay: Cytotoxicity on MRC-5 cells at 3.13 uM. It counts as functional. The conditions noted are these: Homo sapiens. An outline of the steps: as §4
`COc1ccc2nc3cc(Cl)ccc3c(NCCCN(CCCNc3c4ccc(Cl)cc4nc4ccc(OC)cc34)C(=O)CCN3CCN(C)CC3)c2c1` came in with a cytotoxicity at 3.13 µM of 40%.
Compound `COc1ccc2nc3cc(Cl)ccc3c(NCCCN(CCCNc3c4ccc(Cl)cc4nc4ccc(OC)cc34)C(=O)CNC(=O)OC(C)(C)C)c2c1` showed a cytotoxicity at 3.13 µM of 0%.

The subject of a further assay is Plasmodium falciparum. Description: In vitro sensitivity for Plasmodium falciparum FcB1R. It counts as functional, organism-based.
Settings: not given
An outline of the steps:
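Asynchronous P. falciparum cultures in human erythrocytes (0.5% parasitemia, 1% haematocrit) exposed to serially diluted drug for 24 h at 37 °C. [3H]hypoxanthine (0.5 µCi/well) then added for a further 24 h. Uptake compared with drug-free controls on the same plate. IC50 taken from the concentration–response curve, averaged over independent experiments. DMSO ≤0.1%.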
With `COc1ccc2nc3cc(Cl)ccc3c(NCCCN(CCCNc3c4ccc(Cl)cc4nc4ccc(OC)cc34)C(=O)CCN3CCN(C)CC3)c2c1`, the pIC50 was 7.21.
As to `COc1ccc2nc3cc(Cl)ccc3c(NCCCN(CCCNc3c4ccc(Cl)cc4nc4ccc(OC)cc34)C(=O)CNC(=O)OC(C)(C)C)c2c1`, the pIC50 is 7.04.

For the next assay, the system named is Trypanosoma brucei. Kind of assay: Percentage of activity against Trypanosoma brucei at 1.56 uM. In kind it is functional.
Settings: not given
An outline of the steps: as §1
With `COc1ccc2nc3cc(Cl)ccc3c(NCCCN(CCCNc3c4ccc(Cl)cc4nc4ccc(OC)cc34)C(=O)CCN3CCN(C)CC3)c2c1`, the “Percent inhibition of parasite multiplication” value is listed as 100%.
Still for that read-out and setting: as for `COc1ccc2nc3cc(Cl)ccc3c(NCCCN(CCCNc3c4ccc(Cl)cc4nc4ccc(OC)cc34)C(=O)CNC(=O)OC(C)(C)C)c2c1`, the figure is 100%.

For the next assay, the system named is Trypanosoma brucei. Description: Percentage of activity against Trypanosoma brucei at 12.5 uM. In kind it is functional.
Settings: not given
An outline of the steps:
as §1
`COc1ccc2nc3cc(Cl)ccc3c(NCCCN(CCCNc3c4ccc(Cl)cc4nc4ccc(OC)cc34)C(=O)CNC(=O)OC(C)(C)C)c2c1`: the “Inhibition of parasite multiplication” value is given as 100%.

The next assay concerns MRC5. Description: Cytotoxicity on MRC-5 cells at 12.5 uM. In kind it is functional. The conditions noted are these: Homo sapiens. An outline of the steps: as §4
As to `COc1ccc2nc3cc(Cl)ccc3c(NCCCN(CCCNc3c4ccc(Cl)cc4nc4ccc(OC)cc34)C(=O)CCN3CCN(C)CC3)c2c1`, the cytotoxicity at 12.5 µM was 74%.
On the same count and under the same terms, for `COc1ccc2nc3cc(Cl)ccc3c(NCCCN(CCCNc3c4ccc(Cl)cc4nc4ccc(OC)cc34)C(=O)CNC(=O)OC(C)(C)C)c2c1` the value was 100%.

In the next assay the test system is Trypanosoma cruzi. Description: Percentage of activity against Trypanosoma cruzi at 6.25 uM Concentration. In kind it is functional.
Settings: not given
An outline of the steps: as §2
For `COc1ccc2nc3cc(Cl)ccc3c(NCCCN(CCCNc3c4ccc(Cl)cc4nc4ccc(OC)cc34)C(=O)CNC(=O)OC(C)(C)C)c2c1`, the “Reduction of T. cruzi parasite load” value is 40%.
